Data reported in ChEMBL document CHEMBL3867483, “Gaining in pan-affinity towards sigma 1 and sigma 2 receptors. SAR studies on arylalkylamines” (Bioorg Med Chem, 2017).

Tests used:
[1] = Selectivity ratio of Ki for sigma 2 receptor in rat liver membranes to Ki for sigma 1 receptor in guinea pig cerebral cortex membranes; format: cell membranes
How it was run: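 Ratio computed as Ki at S2R (rat liver, [3H]-DTG with S1R masked by (+)-pentazocine) divided by Ki at S1R (guinea pig cortex, [3H](+)-pentazocine). Both Ki values come from Cheng-Prusoff conversion of IC50s from 120 min displacement assays, each the mean of three experiments.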

[2] = molecular target: Sigma non-opioid intracellular receptor 1 (Cavia porcellus, UniProt Q60492); test: Displacement of [3H]-(+)-pentazocine from sigma 1 receptor in guinea pig cerebral cortex membranes after 120 mins by scintillation counting analysis; design: species or system Membrane
Sequence of Sigma non-opioid intracellular receptor 1 (Q60492 whole entry): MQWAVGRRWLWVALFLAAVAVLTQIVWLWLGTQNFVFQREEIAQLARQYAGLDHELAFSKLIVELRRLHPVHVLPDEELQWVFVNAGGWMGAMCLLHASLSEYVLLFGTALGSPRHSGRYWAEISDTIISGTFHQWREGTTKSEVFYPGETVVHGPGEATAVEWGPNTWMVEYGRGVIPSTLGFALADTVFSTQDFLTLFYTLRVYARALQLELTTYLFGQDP

[3] = Displacement of [3H]-DTG from sigma 2 receptor in rat liver membranes after 120 mins by scintillation counting analysis; format: cell membranes, Membrane
How it was run: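 Rat liver homogenate (150 μg) incubated 120 min at room temperature with 3 nM [3H]-DTG in 50 mM Tris-HCl pH 8.0. Excess unlabeled (+)-pentazocine masked S1R, and high unlabeled DTG defined nonspecific binding. Compound at 10^-10 to 10^-5 M final, in duplicate. Filtered through PEI-presoaked filtermats and counted by scintillation. IC50 from nonlinear regression, converted to Ki by Cheng-Prusoff; mean ± SEM of three experiments.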

COc1cccc(C(C)CCN2CCC(Cc3ccccc3)CC2)c1 (racemic)
Ratio Ki [1]: 4.83 | Ki [2]: 2.9 nM | Ki [3]: 14 nM

COc1cccc(C(C)CCN(C)C)c1 (stereo not given)
Ratio Ki [1]: 3.62 | Ki [2]: 239 nM | Ki [3]: 864 nM

CC(CCN1CCOCC1)c1ccccc1 (racemic)
Ratio Ki [1]: 1.2 | Ki [2]: 85 nM | Ki [3]: 71 nM

COc1ccc(C(C)CCN(C)C)cc1 (racemic)
Ratio Ki [1]: 2.2 | Ki [2]: 116 nM | Ki [3]: 255 nM

COc1ccc(C(C)CCN2CCC(Cc3ccccc3)CC2)cc1 (racemic)
Ratio Ki [1]: 5.14 | Ki [2]: 3.5 nM | Ki [3]: 18 nM

CC(CCN(C)C)c1ccccc1 (racemic)
Ki [2]: 427 nM | Ki [3]: > 1000 nM

COc1cccc(C(C)CCN2CCCCC2)c1 (racemic)
Ratio Ki [1]: 0.97 | Ki [2]: 36 nM | Ki [3]: 35 nM

CC(CCN1CCCCC1)c1ccccc1 (racemic)
Ratio Ki [1]: 1.22 | Ki [2]: 46 nM | Ki [3]: 56 nM

CC(CCN1CCOCC1)c1ccc2ccccc2c1 (racemic)
Ratio Ki [1]: 6.1 | Ki [2]: 5.4 nM | Ki [3]: 33 nM

CC(CCN1CCC(Cc2ccccc2)CC1)c1ccccc1 (racemic)
Ratio Ki [1]: 3.1 | Ki [3]: 6.5 nM

COc1cccc(C(C)CCN2CCOCC2)c1 (racemic)
Ratio Ki [1]: 0.67 | Ki [2]: 137 nM | Ki [3]: 92 nM

CC(CCN1CCCCC1)c1ccc2ccccc2c1 (racemic)
Ratio Ki [1]: 33.3 | Ki [2]: 1.5 nM | Ki [3]: 50 nM

CC(CCN(C)C)c1ccc2ccccc2c1 (racemic)
Ratio Ki [1]: 22 | Ki [3]: 43.8 nM

COc1ccc(C(C)CCN2CCOCC2)cc1 (racemic)
Ratio Ki [1]: 0.89 | Ki [2]: 76 nM | Ki [3]: 68 nM

COc1ccc(C(C)CCN2CCCCC2)cc1 (racemic)
Ratio Ki [1]: 2.9 | Ki [2]: 20 nM | Ki [3]: 58 nM

CC(CCN1CCC(Cc2ccccc2)CC1)c1ccc2ccccc2c1 (racemic)
Ratio Ki [1]: 7.6 | Ki [2]: 19 nM | Ki [3]: 144 nM
